Tests used:
5-HT2A receptors [1] = target: T1, 5-HT2A receptors (Homo sapiens, UniProt P28223); test: [3H]ketanserin competition binding in HEK293 cell membrane preparations; conditions: for fold lower binding affinity than risperidone (1): [3H]ketanserin, HEK293 membranes
5-HT2A receptors [2] = target: T1, 5-HT2A receptors; test: Intracellular Ca2+ release; type: cell-based
GIRK4* channel = target: T2, GIRK4* channel (Homo sapiens, UniProt P48544, S143T); test: TEVC, oocytes expressing GIRK4* alone versus GIRK4* and 5-HT2A receptors; type: cell-based; conditions: 50 µM or higher; suggests direct inhibition of GIRK4* channel
T2 sequence (P48544 1-419 S143T): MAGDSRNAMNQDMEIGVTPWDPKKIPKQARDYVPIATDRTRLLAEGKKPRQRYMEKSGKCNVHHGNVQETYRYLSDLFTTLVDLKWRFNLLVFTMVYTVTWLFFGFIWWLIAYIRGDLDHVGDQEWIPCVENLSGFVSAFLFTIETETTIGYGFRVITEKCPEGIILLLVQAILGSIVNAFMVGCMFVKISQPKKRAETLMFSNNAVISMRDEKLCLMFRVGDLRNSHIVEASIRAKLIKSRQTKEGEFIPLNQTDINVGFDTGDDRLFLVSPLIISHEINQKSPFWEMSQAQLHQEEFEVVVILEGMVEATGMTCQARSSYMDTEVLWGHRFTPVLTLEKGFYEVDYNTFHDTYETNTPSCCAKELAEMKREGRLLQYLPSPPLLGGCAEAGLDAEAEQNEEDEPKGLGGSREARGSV

5-HT2A receptors [3] = target: T1, 5-HT2A receptors; test: TEVC, compounds alone; type: cell-based
Procedure, shortened: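 Xenopus oocytes were injected with 2 ng 5-HT2A receptor plus 2 ng GIRK4* and held at 18 °C for 1–4 days. Basal GIRK4* current was taken per trace as the inward current difference with versus without 3 mM BaCl2. Read-out was current inhibition.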

5-HT2A receptors [4] = target: T1, 5-HT2A receptors; type: cell-based; conditions: 10 µM compound, 1 µM 5-HT, TEVC
5-HT2 receptor [5] = conditions: 5-HT-induced inositol phosphate production; cited from earlier work
5-HT2 receptor [6] = conditions: rats, drug discrimination; cited from earlier work

T1 sequence (P28223 whole entry): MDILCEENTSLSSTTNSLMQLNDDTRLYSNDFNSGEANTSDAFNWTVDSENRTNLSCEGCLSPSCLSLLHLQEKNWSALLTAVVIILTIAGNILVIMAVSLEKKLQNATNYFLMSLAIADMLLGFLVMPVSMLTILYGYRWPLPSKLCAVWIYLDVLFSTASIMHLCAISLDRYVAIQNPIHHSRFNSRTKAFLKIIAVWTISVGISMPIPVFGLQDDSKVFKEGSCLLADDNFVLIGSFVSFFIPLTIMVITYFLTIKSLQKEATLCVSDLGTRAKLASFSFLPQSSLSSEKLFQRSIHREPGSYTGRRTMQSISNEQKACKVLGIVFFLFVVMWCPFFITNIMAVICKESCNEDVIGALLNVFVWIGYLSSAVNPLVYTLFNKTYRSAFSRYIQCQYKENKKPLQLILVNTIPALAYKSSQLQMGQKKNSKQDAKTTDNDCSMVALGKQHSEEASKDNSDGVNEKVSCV

Row | SMILES | Ki (5-HT2A receptors [1]) [µM] | IC50 (5-HT2A receptors [2]) [µM] | current inhibition in oocytes expressing GIRK4* alone versus GIRK4* and 5-HT2A receptors (GIRK4* channel) | concentration yielding significant current inhibition by compound alone (5-HT2A receptors [3]; oocytes, no 5-HT) [µM] | antagonism of 5-HT responses at highest concentration tested (5-HT2A receptors [4]) | binding affinity relative to risperidone (5-HT2A receptors [1]) | fold lower binding affinity than risperidone (1) (5-HT2A receptors [1]) | antagonist action in vitro (5-HT2 receptor [5]) | agonism of compound alone (5-HT2A receptors [3]; concentrations tested up to 50 µM) | antagonist action in vivo (5-HT2 receptor [6])
1 | Cl.O=C(CCCN1CCC(c2noc3cc(F)ccc23)CC1)N1CCCCC1 [compound 2, 4-(4-(6-Fluorobenzisoxazol-3-yl)piperidin-1-yl)-1-(piperidin-1-yl)butan-1-one Hydrochloride] | 0.0398 | 16.7 ± 1.39 | no significant differences | – | – | – | – | – | – | –
2 | Cl.Fc1ccc2c(C3CCN(CCCCN4CCCCC4)CC3)noc2c1 [compound 3] | – | – | no significant differences | ≥ 5 | no significant effects | – | – | – | – | –
3 | CN1CCC(c2noc3cc(F)ccc23)CC1.Cl [compound 4, 6-Fluoro-3-(1-methylpiperidin-4-yl)benzisoxazole Hydrochloride] | – | 7.4 ± 1.45 | – | – | significant inhibition | half that of risperidone | 2- to 8 fold | – | – | –
4 | Fc1ccc2c(C3CCNCC3)noc2c1 [compound 5, 6-fluoro-3-(piperidin-4-yl)benzisoxazole] | – | 20.1 ± 2.24 | – | – | significant inhibition | – | 13.5 fold | potent 5-HT2 receptor antagonist | did not exhibit significant agonism | potent 5-HT2 receptor antagonist
